According to ChEMBL document CHEMBL4627348, “Synthesis of (1,3,4-thiadiazol-2-yl)-acrylamide derivatives as potential antitumor agents against acute leukemia cells” (Bioorg Med Chem Lett, 2020):
The source made the active and inactive calls. The rule behind the calls is not given here.

Tests used:
RS4-11 [1] = experiment: Antiproliferative activity against human RS4:11 cells assessed as growth inhibition at 20 uM after 48 hrs by CCK-8 assay relative to control; type: functional; details: for inhibition of growth at 20 µM: RS4-11, 48 h, read-out: GI
How it was run: (§1)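 Single-dose screen at 20 μM in RS4;11 (human ALL), HL-60 (human promyelocytic leukemia) and HEK293T (normal-cell model). Cells exposed 48 h, viability read by CCK-8, growth inhibition ratio expressed relative to control.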

[2] = Cytotoxicity against HEK293T cells assessed as growth inhibition at 20 uM after 48 hrs by CCK8 assay relative to control; type: cell-based, HEK-293T; details: human, HEK293T cells; read-out: GI; how it was run: as §1
HL-60 [3] = experiment: Antiproliferative activity against human HL60 cells assessed as growth inhibition at 20 uM after 48 hrs by CCK-8 assay relative to control; type: functional; details: for inhibition of growth at 20 µM: HL-60, 48 h, read-out: GI; how it was run: as §1
HEK-293T = experiment: Cytotoxicity against human HEK293T cells assessed as growth inhibition after 48 hrs by CCK8 assay; type: cell-based
HL-60 [4] = experiment: Antiproliferative activity against human HL60 cells assessed as growth inhibition after 48 hrs by CCK-8 assay; type: functional, cell-based; details: HL-60, 48 h
RS4-11 [5] = experiment: Antiproliferative activity against human RS4:11 cells assessed as growth inhibition after 48 hrs by CCK-8 assay; type: functional, cell-based; details: RS4-11, 48 h

| SMILES | inhibition of growth at 20 µM (RS4-11 [1]) [%] | inhibition at 48 h, 20 µM [2] [%] | inhibition of growth at 20 µM (HL-60 [3]) [%] | IC50 (HEK-293T) [µM] | IC50 (HL-60 [4]) [µM] | IC50 (RS4-11 [5]) [µM] | growth inhibition (GI) (RS4-11 [1]) | growth inhibition (GI) (HL-60 [3]) |
| --- | --- | --- | --- | --- | --- | --- | --- | --- |
| Cc1ccc(Cc2nnc(NC(=O)/C(C#N)=C/c3ccccc3OS(=O)(=O)c3ccc(Cl)cc3)s2)cc1 | 72 | 8 | 38 |  |  |  |  |  |
| COc1ccc(Cc2nnc(NC(=O)/C(C#N)=C/c3ccccc3OS(=O)(=O)c3ccc([N+](=O)[O-])cc3)s2)cc1 | 70 | 17 | 51 | > 50 | 10.9 | 3.67 |  |  |
| Cc1ccc(Cc2nnc(NC(=O)/C(C#N)=C/c3ccccc3OS(=O)(=O)c3ccc(C)cc3)s2)cc1 | 66 | 22 | 17 |  |  |  |  |  |
| N#C/C(=C\c1ccccc1OS(=O)(=O)c1ccc(F)cc1)C(=O)Nc1nnc(Cc2cccc(F)c2)s1 | 72 | 17 | 22 |  |  |  |  |  |
| COc1ccc(Cc2nnc(NC(=O)/C(C#N)=C/c3ccccc3OS(=O)(=O)c3ccccc3[N+](=O)[O-])s2)cc1 | 68 | 18 | 25 |  |  |  |  |  |
| N#C/C(=C\c1ccccc1OS(=O)(=O)c1ccc(F)cc1)C(=O)Nc1nnc(Cc2ccccc2)s1 | 69 | 6 | 22 |  |  |  |  |  |
| N#C/C(=C\c1ccccc1OS(=O)(=O)c1ccc(C(F)(F)F)cc1)C(=O)Nc1nnc(-c2cccs2)s1 | 58 | 57 | 55 | 12.3 | 17.5 | 10.5 |  |  |
| COc1ccc(S(=O)(=O)Oc2ccccc2/C=C(\C#N)C(=O)Nc2nnc(Cc3ccc(C)cc3)s2)cc1 | 79 | 28 | 100 | > 50 | 4.08 | 1.01 |  |  |
| Cc1ccc(Cc2nnc(NC(=O)/C(C#N)=C/c3ccccc3OS(=O)(=O)c3ccc([N+](=O)[O-])cc3)s2)cc1 | 64 | 9 | 17 |  |  |  |  |  |
| N#C/C(=C\c1cccc(OS(=O)(=O)c2cccs2)c1)C(=O)Nc1nnc(-c2cccs2)s1 |  | 50 | 30 |  |  |  | inactive |  |
| N#C/C(=C\c1ccccc1OS(=O)(=O)c1ccc(Cl)cc1)C(=O)Nc1nnc(-c2cccs2)s1 | 22 | 46 | 17 |  |  |  |  |  |
| N#C/C(=C\c1ccccc1OS(=O)(=O)c1ccc([N+](=O)[O-])cc1)C(=O)Nc1nnc(Cc2cccc3ccccc23)s1 | 58 | 25 | 18 |  |  |  |  |  |
| Cc1nnc(NC(=O)/C(C#N)=C/c2cccc(OS(C)(=O)=O)c2)s1 | 33 | 20 | 20 |  |  |  |  |  |
| N#C/C(=C\c1ccccc1OS(=O)(=O)c1ccc([N+](=O)[O-])cc1)C(=O)Nc1nnc(-c2cccs2)s1 | 40 | 33 | 23 |  |  |  |  |  |
| Cc1ccc(S(=O)(=O)Oc2cccc(/C=C(\C#N)C(=O)Nc3nnc(-c4ccccc4)s3)c2)cc1 | 35 | 52 | 63 |  |  |  |  |  |
| COc1ccc(Cc2nnc(NC(=O)/C(C#N)=C/c3ccccc3OS(=O)(=O)c3ccc(C)cc3)s2)cc1 | 70 | 21 | 25 |  |  |  |  |  |
| Cc1ccc(S(=O)(=O)Oc2ccccc2/C=C(\C#N)C(=O)Nc2nnc(Cc3ccccc3)s2)cc1 | 69 | 15 | 16 |  |  |  |  |  |
| N#C/C(=C\c1ccccc1OS(=O)(=O)c1ccccc1[N+](=O)[O-])C(=O)Nc1nnc(Cc2ccc(F)cc2)s1 | 61 | 6 | 35 |  |  |  |  |  |
| N#C/C(=C\c1ccccc1OS(=O)(=O)c1ccc([N+](=O)[O-])cc1)C(=O)Nc1nnc(Cc2ccc(Cl)cc2)s1 | 66 | 19 | 34 |  |  |  |  |  |
| Cc1ccc(S(=O)(=O)Oc2cccc(/C=C(\C#N)C(=O)Nc3nnc(C)s3)c2)cc1 | 28 | 27 | 71 | > 50 | 5.78 | > 20 |  |  |
| Cc1ccc(S(=O)(=O)Oc2cccc(/C=C(\C#N)C(=O)Nc3nnc(-c4cccs4)s3)c2)cc1 | 25 | 43 | 62 | > 20 | 8.75 | > 20 |  |  |
| COc1ccc(S(=O)(=O)Oc2ccccc2/C=C(\C#N)C(=O)Nc2nnc(Cc3cccc(F)c3)s2)cc1 | 74 | 29 | 100 | > 50 | 3.88 | 1.21 |  |  |

| SMILES | inhibition of growth at 20 µM (RS4-11 [1]) [%] | inhibition at 48 h, 20 µM [2] [%] | inhibition of growth at 20 µM (HL-60 [3]) [%] | IC50 (HEK-293T) [µM] | IC50 (HL-60 [4]) [µM] | IC50 (RS4-11 [5]) [µM] | growth inhibition (GI) (RS4-11 [1]) | growth inhibition (GI) (HL-60 [3]) |
| --- | --- | --- | --- | --- | --- | --- | --- | --- |
| N#C/C(=C\c1ccccc1OS(=O)(=O)c1ccc(Cl)cc1)C(=O)Nc1nnc(Cc2cccc(F)c2)s1 | 71 | 29 | 42 |  |  |  |  |  |
| N#C/C(=C\c1ccccc1OS(=O)(=O)c1ccc(Cl)cc1)C(=O)Nc1nnc(Cc2cccc3ccccc23)s1 | 68 | 16 | 15 |  |  |  |  |  |
| Cc1ccc(S(=O)(=O)Oc2ccccc2/C=C(\C#N)C(=O)Nc2nnc(Cc3cccc4ccccc34)s2)cc1 | 73 | 23 | 19 |  |  |  |  |  |
| N#C/C(=C\c1ccccc1OS(=O)(=O)c1ccccc1[N+](=O)[O-])C(=O)Nc1nnc(Cc2ccc(Cl)cc2)s1 | 65 | 20 | 19 |  |  |  |  |  |
| N#C/C(=C\c1ccccc1OS(=O)(=O)c1ccccc1[N+](=O)[O-])C(=O)Nc1nnc(Cc2ccccc2)s1 | 71 | 10 | 12 |  |  |  |  |  |
| COc1ccc(Cc2nnc(NC(=O)/C(C#N)=C/c3ccccc3OS(=O)(=O)c3ccc(F)cc3)s2)cc1 | 80 | 6 | 25 |  |  |  |  |  |
| COc1ccc(Cc2nnc(NC(=O)/C(C#N)=C/c3ccccc3OS(=O)(=O)c3ccc(Cl)cc3)s2)cc1 | 79 | 34 |  | > 50 |  | 4.02 |  |  |
| N#C/C(=C\c1ccccc1OS(=O)(=O)c1ccc(Cl)cc1)C(=O)Nc1nnc(Cc2ccc(F)cc2)s1 | 68 | 6 | 20 |  |  |  |  |  |
| N#C/C(=C\c1ccccc1OS(=O)(=O)c1ccc(F)cc1)C(=O)Nc1nnc(Cc2cccc3ccccc23)s1 | 68 | 15 | 12 |  |  |  |  |  |
| Cc1ccc(Cc2nnc(NC(=O)/C(C#N)=C/c3ccccc3OS(=O)(=O)c3ccc(F)cc3)s2)cc1 | 73 | 11 | 11 |  |  |  |  |  |
| N#C/C(=C\c1ccccc1OS(=O)(=O)c1ccc(F)cc1)C(=O)Nc1nnc(Cc2ccc(Cl)cc2)s1 | 64 | 14 | 20 |  |  |  |  |  |
| N#C/C(=C\c1ccccc1OS(=O)(=O)c1ccc(OC(F)(F)F)cc1)C(=O)Nc1nnc(-c2cccs2)s1 | 39 | 42 | 48 |  |  |  |  |  |
| N#C/C(=C\c1ccccc1OS(=O)(=O)c1ccc(Cl)cc1)C(=O)Nc1nnc(Cc2ccc(Cl)cc2)s1 | 64 | 14 | 15 |  |  |  |  |  |
| Cc1ccc(S(=O)(=O)Oc2ccccc2/C=C(\C#N)C(=O)Nc2nnc(Cc3ccc(F)cc3)s2)cc1 | 72 | 16 |  |  |  |  |  | inactive |
| Cc1ccc(S(=O)(=O)Oc2ccccc2/C=C(\C#N)C(=O)Nc2nnc(Cc3cccc(F)c3)s2)cc1 | 56 | 9 | 11 |  |  |  |  |  |
| Cc1ccc(S(=O)(=O)Oc2cccc(/C=C(\C#N)C(=O)Nc3nnc(-c4ccccc4Cl)s3)c2)cc1 | 44 | 55 | 67 |  |  |  |  |  |
| Cc1ccc(Cc2nnc(NC(=O)/C(C#N)=C/c3ccccc3OS(=O)(=O)c3ccccc3[N+](=O)[O-])s2)cc1 |  | 6 | 33 |  |  |  | inactive |  |
| N#C/C(=C\c1ccccc1OS(=O)(=O)c1ccc(Cl)cc1)C(=O)Nc1nnc(Cc2ccccc2)s1 | 73 | 25 | 26 |  |  |  |  |  |
| CS(=O)(=O)Oc1ccc(/C=C(\C#N)C(=O)Nc2nnc(-c3cccs3)s2)cc1 | 13 | 19 |  |  |  |  |  | inactive |
| Cc1ccc(S(=O)(=O)Oc2ccccc2/C=C(\C#N)C(=O)Nc2nnc(Cc3ccc(Cl)cc3)s2)cc1 | 69 | 20 | 15 |  |  |  |  |  |
| N#C/C(=C\c1ccccc1OS(=O)(=O)c1ccc([N+](=O)[O-])cc1)C(=O)Nc1nnc(Cc2ccc(F)cc2)s1 | 55 | 8 | 18 |  |  |  |  |  |
| N#C/C(=C\c1cccc(NS(=O)(=O)c2ccc(F)cc2)c1)C(=O)Nc1nnc(-c2cccs2)s1 | 22 | 29 |  |  |  |  |  | inactive |
